Results as given in ChEMBL document CHEMBL4321868, “Scaffold Simplification Strategy Leads to a Novel Generation of Dual Human Immunodeficiency Virus and Enterovirus-A71 Entry Inhibitors” (J Med Chem, 2020).
Blank lines part the entries; values can stand above or below the molecule they belong to. Active and inactive are the calls of the source. No cut-off for these calls is given here.

Columns and labels:
[1] = Selectivity index, ratio of CC50 for human RD cells to EC50 for Enterovirus A71 BrCr infected in human RD cells; format: toxicity, cell-based; settings: read-out: Ratio CC50/EC50
How it was run: (§1)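 RD cells seeded in 96-well plates; next day serial compound dilutions plus virus at low MOI added. Incubation at 37 °C, 5% CO₂ until full CPE in untreated infected controls (3 days). CC50 from uninfected treated cells in the same setup; SI = CC50/EC50.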

[2] = tested on: Enterovirus A71; assay: Antiviral activity against Enterovirus A 71 BrCr infected in human RD cells assessed as reduction in virus-induced cytopathic effect preincubated for 1 day followed by viral infection and measured after 3 days by MTS/PMS method; format: functional, organism-based; settings: strain BRCR
How it was run: as §1, with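 “days). Viability read by MTS/PMS; EC50 as 50% inhibition of virus-induced death from dose-response curves.” for “days).”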

[3] = tested on: Enterovirus A71; assay: Antiviral activity against Enterovirus A 71 BrCr infected in human RD cells assessed as reduction in viral RNA level at 20 uM preincubated for 1 hr followed by viral infection and measured 8 hrs post-infection by RT-qPCR analysis relative to control; format: functional, strain BRCR; set-up: scale not given: the % may be the effect or the level left
How it was run: (§2)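 RD cells grown to confluence; compound at 20 μM in 2% FBS medium added 1 h before or 1, 2, 4 h after EV-A71 BrCr infection (MOI 1). Pirodavir 20 μM as entry-inhibitor reference; infected untreated cells as controls. At 8 h post-infection, intracellular RNA isolated and viral RNA quantified by RT-qPCR.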

[4] = tested on: Enterovirus A71; assay: Antiviral activity against Enterovirus A 71 BrCr infected in human RD cells assessed as reduction in viral RNA level at 20 uM administered at onset of infection measured 8 hrs post-infection by RT-qPCR analysis relative to control; format: functional, strain BRCR; set-up: scale not given: the % may be the effect or the level left
[5] = molecular target: Human immunodeficiency virus type 1 reverse transcriptase (Human immunodeficiency virus 1) (UniProt Q72547); settings: 3B, MT4, 12 uM
[6] = Selectivity ratio of EC50 for Enterovirus A 71 BrCr infected in human RD cells to EC50 for Enterovirus A 71 genotype B2 11316 infected in human RD cells; format: functional
[7] = tested on: Enterovirus A71; assay: Antiviral activity against Enterovirus A71 genotype C2 H08300 461812 infected in human RD cells assessed as reduction in virus-induced cytopathic effect preincubated for 1 day followed by viral infection and measured after 3 days by MTS/PMS method; format: functional, organism-based; settings: Enterovirus A, genotype C2 H08300 461812, RD; how it was run: as §1
[8] = tested on: RD; assay: Cytotoxicity against human RD cells assessed as adverse effect on cell; format: cell-based
[9] = tested on: Enterovirus A71; assay: Antiviral activity against Enterovirus A71 genotype B2 11316 infected in human RD cells assessed as reduction in virus-induced cytopathic effect preincubated for 1 day followed by viral infection and measured after 3 days by MTS/PMS method; format: functional, organism-based; settings: Enterovirus A, genotype B2 11316, RD; how it was run: as §1
[10] = tested on: Human immunodeficiency virus 2; assay: Antiviral activity against HIV-2 ROD infected in human MT4 cells assessed as reduction in virus-induced cytopathic effect preincubated for 30 mins followed by viral infection and measured after 5 days by MTS assay; settings: Human immunodeficiency virus 2, ISOLATE ROD
[11] = tested on: Enterovirus A71; assay: Antiviral activity against Enterovirus A71 genotype C4 TW/1956/05 infected in human RD cells assessed as reduction in virus-induced cell death preincubated for 1 day followed by viral infection and measured after 3 days by microscopic analysis; format: functional; set-up: scale not given: the % may be the effect or the level left
How it was run: (§3)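 RD cells were seeded in 96-well plates and infected the next day at low MOI, with serial compound dilutions added at the same time. Plates were incubated at 37 °C, 5% CO2 for 3 days, until untreated infected controls died. Cell death was quantified by MTS/PMS and EC50 calculated from dose-response curves. Values come from more than 2 dose-response curves across more than 1 experiment, with microscopic quality control.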

[12] = tested on: RD; assay: Cytotoxicity against human RD cells assessed as induction of cell morphological changes; format: cell-based
[13] = tested on: Enterovirus A71; assay: Antiviral activity against Enterovirus A 71 BrCr infected in human RD cells assessed as reduction in virus-induced cell death preincubated for 1 day followed by viral infection and measured after 3 days by microscopic analysis; format: functional, strain BRCR; set-up: scale not given: the % may be the effect or the level left; how it was run: as §3
[14] = Selectivity ratio of EC50 for Enterovirus A 71 BrCr infected in human RD cells to EC50 for Enterovirus A 71 genotype C4 TW/1956/05 infected in human RD cells; format: functional
[15] = tested on: Enterovirus A71; assay: Antiviral activity against Enterovirus A71 genotype B5 TW/70902/08 infected in human RD cells assessed as reduction in virus-induced cell death preincubated for 1 day followed by viral infection and measured after 3 days by […]; format: functional; set-up: scale not given: the % may be the effect or the level left; how it was run: as §3
[16] = Cytotoxicity against human MT4 cells assessed as reduction in cell viability measured after 5 days by MTS/PES assay; format: cell-based
How it was run: (§4)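 MT-4 cells (RPMI-1640, 10% FCS, 1% L-glutamine) pre-incubated 30 min at 37 °C with compound, then infected with HIV-1 NL4.3 or HIV-2 ROD according to stock TCID50. After 5 days, CPE scored microscopically and viability read by MTS/PES at A490 to derive EC50; cytotoxicity measured by MTS/PES at 5 days in the same cells. SI = CC50/EC50. Mean ± S.D. of at least 3 experiments.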

[17] = tested on: Enterovirus A71; assay: Antiviral activity against Enterovirus A71 genotype B5 TW/70902/08 infected in human RD cells assessed as reduction in virus-induced cytopathic effect preincubated for 1 day followed by viral infection and measured after 3 days by MTS/PMS method; format: functional, organism-based; settings: Enterovirus A, genotype B5 TW/70902/08, RD; how it was run: as §1
[18] = Selectivity index, ratio of CC50 for human MT4 cells to EC50 for HIV-1 NL4.3 infected in human MT4 cells
[19] = tested on: Enterovirus A71; assay: Antiviral activity against Enterovirus A71 genotype B2 11316 infected in human RD cells assessed as reduction in virus-induced cell death preincubated for 1 day followed by viral infection and measured after 3 days by microscopic analysis; format: functional; set-up: scale not given: the % may be the effect or the level left; how it was run: as §3
[20] = tested on: Enterovirus A71; assay: Antiviral activity against Enterovirus A71 genotype C4 TW/1956/05 infected in human RD cells assessed as reduction in virus-induced cytopathic effect preincubated for 1 day followed by viral infection and measured after 3 days by MTS/PMS method; format: functional, organism-based; settings: Enterovirus A, genotype C4 TW/1956/05, RD; how it was run: as §1
[21] = Selectivity index, ratio of CC50 for human MT4 cells to EC50 for HIV1 NL4.3 infected in human MT4 cells; format: toxicity, cell-based; settings: read-out: Ratio CC50/EC50; how it was run: as §4
[22] = tested on: Human immunodeficiency virus 1; assay: Antiviral activity against HIV1 NL4.3 infected in human MT4 cells assessed as reduction in virus-induced cytopathic effect preincubated for 30 mins followed by viral infection and measured after 5 days by MTS assay; format: functional, organism-based; settings: Human immunodeficiency virus 1, NL4.3, MT4
[23] = tested on: Enterovirus A71; assay: Antiviral activity against Enterovirus A71 genotype C2 H08300 461812 infected in human RD cells assessed as reduction in virus-induced cell death preincubated for 1 day followed by viral infection and measured after 3 days by microscopic analysis; format: functional; set-up: scale not given: the % may be the effect or the level left; how it was run: as §3
[24] = molecular target: Envelope glycoprotein gp160 (Human immunodeficiency virus 1) (UniProt Q6QLK5); assay: Binding affinity to recombinant HIV1 3B gp120 by SPR analysis
Sequence of Envelope glycoprotein gp160 (Human immunodeficiency virus 1) (Q6QLK5 1-814): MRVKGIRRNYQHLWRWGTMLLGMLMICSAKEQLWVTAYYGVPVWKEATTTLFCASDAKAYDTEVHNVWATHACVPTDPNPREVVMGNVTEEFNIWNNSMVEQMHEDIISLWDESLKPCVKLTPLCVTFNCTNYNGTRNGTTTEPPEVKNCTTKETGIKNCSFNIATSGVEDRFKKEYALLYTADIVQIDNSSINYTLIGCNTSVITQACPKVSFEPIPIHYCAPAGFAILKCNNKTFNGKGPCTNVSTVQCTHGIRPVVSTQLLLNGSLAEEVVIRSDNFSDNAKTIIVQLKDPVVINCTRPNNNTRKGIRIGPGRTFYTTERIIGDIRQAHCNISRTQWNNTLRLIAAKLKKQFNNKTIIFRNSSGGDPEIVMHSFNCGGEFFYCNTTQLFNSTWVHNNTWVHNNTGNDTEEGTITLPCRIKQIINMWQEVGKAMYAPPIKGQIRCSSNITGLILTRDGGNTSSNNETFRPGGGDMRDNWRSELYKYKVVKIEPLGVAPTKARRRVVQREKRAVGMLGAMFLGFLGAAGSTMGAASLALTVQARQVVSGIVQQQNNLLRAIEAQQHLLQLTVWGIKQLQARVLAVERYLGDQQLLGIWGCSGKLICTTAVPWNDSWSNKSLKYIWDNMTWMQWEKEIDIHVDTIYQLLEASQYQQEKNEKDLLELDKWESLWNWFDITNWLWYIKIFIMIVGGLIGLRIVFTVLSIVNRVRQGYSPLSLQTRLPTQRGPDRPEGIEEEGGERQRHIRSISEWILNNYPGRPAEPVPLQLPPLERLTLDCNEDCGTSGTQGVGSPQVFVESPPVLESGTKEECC

[25] = tested on: Enterovirus A71; assay: Antiviral activity against Enterovirus A 71 BrCr harboring VP1 S184T/P246S mutant infected in human RD cells assessed as reduction in virus-induced cytopathic effect preincubated for 1 day followed by viral infection and measured after 3 days by MTS/PMS method; format: functional, organism-based, strain BRCR
[26] = molecular target: Envelope glycoprotein gp160 (Human immunodeficiency virus 1) (UniProt Q6QLK5); assay: (§5) Inhibition of biotinylated-heparin binding to recombinant HIV1 3B gp120 by SPR analysis
How it was run: (§6)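 SPR at 25 °C in PBS with 5% DMSO, 0.005% Tween20, pH 7.4. Minimally biotinylated heparin captured (880 RU) on streptavidin chip. Recombinant HIV-1 IIIB gp120 (10 nM) alone or premixed with a compound concentration range injected 2 min at 10 μl/min; regenerated with 1 M NaCl/10 mM NaOH. Double-referenced; RU converted to % inhibition vs gp120 alone; nonlinear fit, three experiments.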

[27] = molecular target: Envelope glycoprotein gp160 (Human immunodeficiency virus 1, UniProt Q6QLK5); assay: as §5; how it was run: as §6
Sequence of Envelope glycoprotein gp160 (Q6QLK5 whole entry): as the sequence (Q6QLK5 1-814) above

[28] = tested on: Enterovirus A71; assay: Antiviral activity against Enterovirus A 71 BrCr infected in human RD cells assessed as reduction in viral RNA level at 20 uM treated 1 to 4 hrs post-infection and measured 8 hrs post-infection by RT-qPCR analysis; format: functional, strain BRCR; set-up: scale not given: the % may be the effect or the level left; how it was run: as §2
[29] = tested on: HeLa; assay: Binding affinity to capsid protein VP1 five fold axis in Enterovirus A71 genotype B2 11316 infected in human HeLa cells at 20 uM measured after 1 hr by cryo-electron microscopic analysis; format: cell-based
[30] = tested on: Human immunodeficiency virus 1; assay: Antiviral activity against HIV1 3B infected in human MT4 cells assessed as reduction in p24 production at 20 uM incubated for 1 hr prior to viral infection followed by compound washout and measured 8 hrs post-infection by ELISA; format: functional, organism-based
[31] = tested on: Human immunodeficiency virus 1; assay: Antiviral activity against HIV1 3B infected in human MT4 cells assessed as reduction in p24 production at 20 uM administered at onset of infection measured 8 hrs post-infection by ELISA; format: functional, organism-based
[32] = tested on: Enterovirus A71; assay: Antiviral activity against Enterovirus A 71 BrCr harboring VP1 P246S mutant infected in human RD cells assessed as reduction in virus-induced cytopathic effect preincubated for 1 day followed by viral infection and measured after 3 days by MTS/PMS method; format: functional, organism-based, strain BRCR
[33] = tested on: Enterovirus A71; assay: Antiviral activity against Enterovirus A 71 BrCr harboring VP1 S184T mutant infected in human RD cells assessed as reduction in virus-induced cytopathic effect preincubated for 1 day followed by viral infection and measured after 3 days by MTS/PMS method; format: functional, organism-based, strain BRCR

Compound: CCOC(=O)c1ccc(OCCC2CCN(c3ccc(C)nn3)CC2)cc1 [PIRODAVIR]
selectivity ratio [1]: > 333
EC50 [2]: 300 nM
EC90 [2]: 600 nM
Activity [3]: 100%
Activity [4]: 100%

inhibition [5]: Active
Compound: Cc1cn([C@H]2C[C@H](N=[N+]=[N-])[C@@H](CO)O2)c(=O)[nH]c1=O

Compound: O=C(CCOCC(COCCC(=O)NC(Cc1c(-c2cccc(C(=O)O)c2)[nH]c2ccccc12)C(=O)O)(COCCC(=O)NC(Cc1c(-c2cccc(C(=O)O)c2)[nH]c2ccccc12)C(=O)O)COCCC(=O)NC(Cc1c(-c2cccc(C(=O)O)c2)[nH]c2ccccc12)C(=O)O)NC(Cc1c(-c2cccc(C(=O)O)c2)[nH]c2ccccc12)C(=O)O (stereo not given)
Ratio EC50 [6]: 4
EC50 [7]: 7.3 nM
Activity [8]: Non-Toxic
EC50 [9]: 52 nM
EC50 [10]: 760 nM
Activity [11]: 100%
Activity [12]: Non-Toxic
Activity [13]: 100%
selectivity ratio [1]: > 336
Ratio EC50 [14]: 88
EC50 [2]: 175 to 190 nM
EC90 [2]: 300 nM
Activity [15]: 100%
CC50 at 120 h [16]: > 100000 nM
EC50 [17]: 18 nM
selectivity ratio [18]: > 50
Activity [19]: 100%
EC50 [20]: 2 nM
selectivity ratio [21]: > 50
EC50 [22]: 2000 nM
Activity [23]: 100%

Compound: O=C(CCC(CCC(=O)NC(Cc1c(-c2cc(C(=O)O)cc(C(=O)O)c2)[nH]c2ccccc12)C(=O)O)(CCC(=O)NC(Cc1c(-c2cc(C(=O)O)cc(C(=O)O)c2)[nH]c2ccccc12)C(=O)O)[N+](=O)[O-])NC(Cc1c(-c2cc(C(=O)O)cc(C(=O)O)c2)[nH]c2ccccc12)C(=O)O (stereo not given)
Ratio EC50 [6]: 2
EC50 [7]: 57 nM
Activity [24]: Dose-dependent effect
Activity [8]: Non-Toxic
EC50 [9]: 179 nM
EC50 [10]: 630 nM
EC50 [25]: 2180 nM
inhibition [26]: Dose-dependent effect
IC50 [27]: 982 nM
Activity [12]: Non-Toxic
selectivity ratio [1]: > 203
Ratio EC50 [14]: 9
Activity [28]: 0%
EC50 [2]: 350 nM
EC90 [2]: 550 nM
Activity [29]: Active
Activity [30]: Active
Activity [3]: 100%
Activity [4]: 100%
CC50 at 120 h [16]: > 100000 nM
EC50 [17]: 81 nM
Activity [31]: Active
selectivity ratio [18]: > 370
EC50 [20]: 38 nM
selectivity ratio [21]: > 370
EC50 [32]: 1960 nM
EC50 [33]: 2350 nM
EC50 [22]: 270 nM
